Measurements: ChEMBL document CHEMBL1833940, “Discovery of 3-(2,6-dichloro-3,5-dimethoxy-phenyl)-1-{6-[4-(4-ethyl-piperazin-1-yl)-phenylamino]-pyrimidin-4-yl}-1-methyl-urea (NVP-BGJ398), a potent and selective inhibitor of the fibroblast growth factor receptor family of receptor tyrosine kinase” (J Med Chem, 2011)

Columns and labels:
[1] = test system: BaF3; assay: Antiproliferative activity against mouse BAF3 cell line transformed with TEL-FGFR3 construct after 48 hrs by luciferase bioluminescent assay; format: functional, cell-based; details: BaF3, 48 h
How it was run: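 IL-3-independent BaF3 or BaF3 Tel-TK cells were grown in RPMI-1640 with 10% FBS and seeded at 4250 cells/well in 384-well plates. Compound serially diluted in DMSO was pin-transferred, followed by 48 h at 37 °C, 5% CO2. Viability was read by Bright-Glo luciferase luminescence.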

[2] = target: T1, Cytochrome P450 3A4 (Homo sapiens, UniProt P08684); assay: Inhibition of CYP3A4 using DBF as substrate
[3] = target: Cytochrome P450 2D6 (Homo sapiens, UniProt P10635); assay: Inhibition of CYP2D6 using AMMC as substrate; format: ADME
How it was run: (§1)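 Human CYP450 inhibition was measured with isoform-specific fluorogenic probe substrates: CEC for 1A2 and 2C19, MFC for 2C9, AMMC for 2D6. Incubation was at 37 °C with an NADPH-regenerating system in 384-well format. Metabolite was quantified by fluorescence, and IC50 was obtained by curve fitting.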

[4] = target: T1, Cytochrome P450 3A4; assay: Inhibition of CYP3A4 using BFC as substrate
[5] = target: Cytochrome P450 2C19 (Homo sapiens, UniProt P33261); assay: Inhibition of CYP2C19 using CEC as substrate; format: ADME; how it was run: as §1
[6] = target: T2, Cytochrome P450 1A2 (Homo sapiens, UniProt P05177); assay: Inhibition of CYP1A2 using CEC as substrate; format: ADME; how it was run: as §1
T2 sequence (P05177 whole entry): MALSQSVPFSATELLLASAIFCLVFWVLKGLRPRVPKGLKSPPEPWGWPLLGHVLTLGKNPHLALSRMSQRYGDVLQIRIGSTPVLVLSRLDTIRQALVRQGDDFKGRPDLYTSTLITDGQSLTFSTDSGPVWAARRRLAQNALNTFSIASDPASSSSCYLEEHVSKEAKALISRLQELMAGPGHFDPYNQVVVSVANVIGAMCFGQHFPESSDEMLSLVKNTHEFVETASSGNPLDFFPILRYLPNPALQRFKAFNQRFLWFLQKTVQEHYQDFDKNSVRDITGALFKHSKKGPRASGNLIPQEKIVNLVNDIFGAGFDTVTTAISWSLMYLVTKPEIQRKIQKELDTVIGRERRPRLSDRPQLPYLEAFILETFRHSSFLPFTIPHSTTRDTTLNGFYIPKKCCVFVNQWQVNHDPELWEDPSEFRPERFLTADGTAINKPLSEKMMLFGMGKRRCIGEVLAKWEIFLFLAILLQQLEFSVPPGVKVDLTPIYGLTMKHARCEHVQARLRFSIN

[7] = target: Cytochrome P450 2C9 (Homo sapiens, UniProt P11712); assay: Inhibition of CYP2C9 using MFC as substrate; format: ADME; how it was run: as §1
Chain of Cytochrome P450 2C9 (P11712 whole entry): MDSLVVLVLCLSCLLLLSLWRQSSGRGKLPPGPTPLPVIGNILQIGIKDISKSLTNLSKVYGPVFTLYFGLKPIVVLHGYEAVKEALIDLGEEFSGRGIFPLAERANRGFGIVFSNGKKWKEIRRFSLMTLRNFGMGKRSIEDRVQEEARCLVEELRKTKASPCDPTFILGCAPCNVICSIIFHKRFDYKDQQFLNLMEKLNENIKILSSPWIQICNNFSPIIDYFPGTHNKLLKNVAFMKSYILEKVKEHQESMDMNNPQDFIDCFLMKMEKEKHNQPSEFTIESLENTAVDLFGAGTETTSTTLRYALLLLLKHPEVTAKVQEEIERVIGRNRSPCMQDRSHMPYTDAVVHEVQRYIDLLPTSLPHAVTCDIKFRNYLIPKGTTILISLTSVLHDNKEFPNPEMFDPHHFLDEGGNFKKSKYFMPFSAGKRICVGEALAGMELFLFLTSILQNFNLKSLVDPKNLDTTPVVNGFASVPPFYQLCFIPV

T1 sequence (P08684 whole entry): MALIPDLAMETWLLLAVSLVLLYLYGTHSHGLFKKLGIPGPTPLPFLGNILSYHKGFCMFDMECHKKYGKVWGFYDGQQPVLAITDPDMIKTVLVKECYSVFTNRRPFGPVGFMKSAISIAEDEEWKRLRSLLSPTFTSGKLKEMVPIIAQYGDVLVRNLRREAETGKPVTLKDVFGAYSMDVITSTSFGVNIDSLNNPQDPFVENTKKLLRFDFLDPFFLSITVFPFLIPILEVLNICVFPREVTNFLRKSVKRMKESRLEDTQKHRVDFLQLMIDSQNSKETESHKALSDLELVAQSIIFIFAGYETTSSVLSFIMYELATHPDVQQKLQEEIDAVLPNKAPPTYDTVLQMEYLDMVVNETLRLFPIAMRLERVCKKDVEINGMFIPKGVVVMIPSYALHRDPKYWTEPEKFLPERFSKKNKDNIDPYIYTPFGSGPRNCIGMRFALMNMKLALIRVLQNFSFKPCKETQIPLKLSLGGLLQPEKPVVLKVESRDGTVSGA
Chain of Cytochrome P450 2C19 (P33261 whole entry): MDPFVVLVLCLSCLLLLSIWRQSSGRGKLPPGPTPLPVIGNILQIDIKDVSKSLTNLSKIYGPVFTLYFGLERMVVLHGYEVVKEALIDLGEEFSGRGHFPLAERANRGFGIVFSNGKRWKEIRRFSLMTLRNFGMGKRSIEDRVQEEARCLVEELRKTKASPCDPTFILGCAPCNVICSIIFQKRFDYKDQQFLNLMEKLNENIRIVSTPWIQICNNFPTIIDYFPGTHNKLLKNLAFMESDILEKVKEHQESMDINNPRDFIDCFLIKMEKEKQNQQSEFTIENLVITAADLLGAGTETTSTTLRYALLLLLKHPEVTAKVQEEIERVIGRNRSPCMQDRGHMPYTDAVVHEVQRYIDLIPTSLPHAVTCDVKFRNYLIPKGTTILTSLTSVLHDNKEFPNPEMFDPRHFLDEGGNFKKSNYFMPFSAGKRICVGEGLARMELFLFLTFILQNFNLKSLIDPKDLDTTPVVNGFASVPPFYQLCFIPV
Chain of Cytochrome P450 2D6 (P10635 whole entry, canonical isoform): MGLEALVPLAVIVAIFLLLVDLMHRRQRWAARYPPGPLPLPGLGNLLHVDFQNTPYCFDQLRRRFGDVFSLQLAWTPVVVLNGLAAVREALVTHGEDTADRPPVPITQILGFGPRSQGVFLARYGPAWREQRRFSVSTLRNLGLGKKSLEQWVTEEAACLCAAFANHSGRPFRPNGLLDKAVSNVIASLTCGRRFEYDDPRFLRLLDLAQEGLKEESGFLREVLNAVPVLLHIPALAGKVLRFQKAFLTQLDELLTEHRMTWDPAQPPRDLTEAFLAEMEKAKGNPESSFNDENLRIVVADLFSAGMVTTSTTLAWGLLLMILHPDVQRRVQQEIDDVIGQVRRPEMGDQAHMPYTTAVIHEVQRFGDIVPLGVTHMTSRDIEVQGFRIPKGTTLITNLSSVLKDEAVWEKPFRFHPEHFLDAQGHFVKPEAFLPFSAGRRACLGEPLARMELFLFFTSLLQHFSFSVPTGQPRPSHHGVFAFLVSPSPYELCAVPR

SMILES | IC50 [1] | IC50 [2] | IC50 [3] | IC50 [4] | IC50 [5] | IC50 [6] | IC50 [7]
COc1ccc(Cl)c(NC(=O)N(C)c2cc(Nc3ccc(N4CCN(C)CC4)cc3)ncn2)c1Cl | 0.118 µM |  |  |  |  |  | 
COc1cc(OC)c(Cl)c(NC(=O)N(C)c2cc(Nc3ccc(OCCN4CCCC4)cc3)ncn2)c1Cl | 0.028 µM | 2.5 µM | > 10 µM | > 10 µM | > 10 µM | > 10 µM | > 10 µM
CCN1CCC(c2ccc(Nc3cc(N(C)C(=O)Nc4c(Cl)c(OC)cc(OC)c4Cl)ncn3)cc2)CC1 | 0.014 µM | 6 µM | > 10 µM | 1.2 µM | 1.1 µM | > 10 µM | 4 µM
COc1ccc(Cl)c(NC(=O)Nc2cc(Nc3ccc(N4CCN(C)CC4)cc3)ncn2)c1 | 2.22 µM |  |  |  |  |  | 
COc1cc(NC(=O)N(C)c2cc(Nc3ccc(N4CCN(C)CC4)cc3)ncn2)c(Cl)c(OC)c1 | 0.635 µM |  |  |  |  |  | 
CCN(C(=O)Nc1cc(OC)cc(OC)c1Cl)c1cc(Nc2ccc(N3CCN(C)CC3)cc2)ncn1 | 0.75 µM |  |  |  |  |  | 

More lines, in order of falling IC50 [1], values ahead:

IC50 [1] | IC50 [2] | IC50 [3] | IC50 [4] | IC50 [5] | IC50 [6] | IC50 [7] | SMILES
1.51 µM |  |  |  |  |  |  | COc1cc(NC(=O)N(C)c2cc(Nc3ccc(N4CCN(C)CC4)cc3)ncn2)cc(OC)c1
0.832 µM |  |  |  |  |  |  | COc1cc(NC(=O)Nc2cc(Nc3ccc(N4CCN(C)CC4)cc3)ncn2)c(Cl)c(OC)c1
0.126 µM |  |  |  |  |  |  | COc1ccc(Cl)c(NC(=O)Nc2cc(Nc3ccc(N4CCN(C)CC4)cc3)ncn2)c1Cl
0.027 µM | > 10 µM | > 10 µM | 1 µM | 3.6 µM | > 10 µM | > 10 µM | COc1cc(OC)c(Cl)c(NC(=O)N(C)c2cc(Nc3ccc(CCCN(C)C)cc3)ncn2)c1Cl
0.014 µM | > 10 µM | > 10 µM | 0.5 µM | 0.3 µM | 7 µM | > 10 µM | COc1cc(OC)c(Cl)c(NC(=O)N(C)c2cc(Nc3cccc(CN4CCN(C)CC4)c3)ncn2)c1Cl
0.011 µM |  | > 10 µM |  | 1.4 µM | > 10 µM | > 10 µM | COc1cc(OC)c(Cl)c(NC(=O)N(C)c2cc(Nc3cccc(CN(C)C)c3)ncn2)c1Cl
0.002 µM | > 10 µM | > 10 µM | 1.1 µM | 0.9 µM | > 10 µM | 1.7 µM | COc1cc(OC)c(Cl)c(NC(=O)N(C)c2cc(Nc3cccc(N4CCN(C)CC4)c3)ncn2)c1Cl
